We go through nine molecules from ChEMBL document CHEMBL3997837, “Potent covalent inhibitors of bacterial urease identified by activity-reactivity profiling” (Bioorg Med Chem Lett, 2017).

Structures can show the parent of a compound that is named as a salt. Active and inactive are the calls of the source. The calls are words filed in the database; no cut-off is given here.

For data set [1], the system named is Sporosarcina pasteurii. In words: Reversible inhibition of Sporosarcina pasteurii CCM 2056 urease assessed as reduction in ammonia production by measuring recovery of enzyme activity at 10 times IC50 preincubated for 60 mins followed by 100-fold dilution in to PBS containing urea as substrate by Berthelot colorimetric assay relative to control. The arrangement: Activity: scale not given: the % may be the effect or the level left.

Data set [2] is described as follows: Inhibition of Sporosarcina pasteurii CCM 2056 urease assessed as reduction in ammonia production by measuring steady state enzyme-inhibitor complex using urea as substrate measured for 120 mins by phenol-hypochlorite method.
Data set [3] in a line: Glutathione reactivity in pH 7.4 PBS measured after 6 to 36 hrs in presence of 1.375 mmol GSH by DTNB reagent based spectrophotometric method. Summed up:
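Glutathione served as a model reactive-thiol compound. Unreacted GSH was quantified spectrophotometrically by a modified Ellman method, and reaction progress was followed over time up to 36 h.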

Data set [4] has as its system Sporosarcina pasteurii. In words: Competitive inhibition of Sporosarcina pasteurii CCM 2056 urease assessed as reduction in ammonia production preincubated with enzyme followed by addition of varying levels of urea as substrate measured for 120 mins by Lineweaver-Burk plot analysis.
The nature of data set [5]: Inhibition of Sporosarcina pasteurii CCM 2056 urease assessed as reduction in ammonia production by measuring initial state enzyme-inhibitor complex using urea as substrate measured for 120 mins by phenol-hypochlorite method.
Data set [6] in a line: Cytotoxicity against mouse BALB/3T3 cells assessed as inhibition of cell proliferation at 100 uM after 72 hrs by SRB assay relative to control. The data set is classed as cell-based. Summed up:
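Mouse BALB/3T3 cells were tested by SRB assay at a single concentration of 100, with the result given as percent inhibition of proliferation.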

Data set [7] is described as follows: Inhibition of Sporosarcina pasteurii CCM 2056 urease assessed as reduction in ammonia production using urea as substrate measured for 120 mins by phenol-hypochlorite method.
Data set [8] relates to Sporosarcina pasteurii. In words: Time-dependent Sporosarcina pasteurii CCM 2056 urease assessed as reduction in ammonia production using urea as substrate by phenol-hypochlorite method.
Data set [9] can be described thus: Glutathione reactivity up to 15 mins in presence of 10 mM GSH by 1H NMR analysis.
Data set [10] deals with BALB/3T3. In words: Cytotoxicity against mouse BALB/3T3 cells assessed as reduction in cell proliferation after 72 hrs by SRB assay. It counts as cell-based. To be noted: balb/3t3, 72 h. The gist of the method: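 Mouse BALB/3T3 fibroblasts were scored by SRB assay, with cytotoxicity given as LC50 values.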
Background: In SRB staining, fixed cells bind dye roughly in proportion to their protein.

The target of data set [11] is T1, Papain (Carica papaya) (UniProt P00784).
T1 sequence (whole entry): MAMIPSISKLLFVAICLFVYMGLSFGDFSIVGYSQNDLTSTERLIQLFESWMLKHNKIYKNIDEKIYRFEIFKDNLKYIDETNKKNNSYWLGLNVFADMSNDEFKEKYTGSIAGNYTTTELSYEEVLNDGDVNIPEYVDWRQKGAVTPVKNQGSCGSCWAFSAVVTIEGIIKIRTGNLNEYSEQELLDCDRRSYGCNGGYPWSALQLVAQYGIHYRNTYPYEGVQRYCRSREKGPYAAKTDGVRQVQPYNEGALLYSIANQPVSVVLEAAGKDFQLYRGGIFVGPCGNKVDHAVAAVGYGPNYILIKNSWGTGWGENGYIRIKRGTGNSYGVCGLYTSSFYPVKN
Nature of the data set: Inhibition of Carica papaya papain at 0.1 to 1 mM using BzArgOEt as substrate measured for 30 mins.

The nature of data set [12]: Inhibition of Proteus mirabilis 543 urease at pH 5.5 assessed as reduction in ammonia production using urea as substrate preincubated for 120 mins followed by substrate addition measured after 15 mins by NaOH-hypochlorite method. Summed up:
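Intact Proteus mirabilis cells were preincubated with inhibitors in PBS for 2 h, then tested at pH 5.5, matching urine acidity, with 5 mM urea. IC50 was determined.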

The test system of data set [13] is Proteus mirabilis. In words: Inhibition of Proteus mirabilis 543 urease at pH 5.5 assessed as reduction in ammonia production using urea as substrate followed by substrate addition by NaOH-hypochlorite method. To be noted: TDE = time-dependent effect.
Data set [14] is described as follows: Inhibition of Proteus mirabilis 543 urease at pH 5.5 assessed as reduction in ammonia production using urea as substrate measured after 15 mins by NaOH-hypochlorite method. Summed up: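 Intact Proteus mirabilis cells were tested at pH 5.5, matching physiological urine, with 5 mM urea. Inhibitors were added without preincubation, and IC50 was determined.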

A short description of data set [15]: Glutathione reactivity after 36 hrs in presence of 10 mM GSH by 1H NMR analysis.
The target in data set [16] is T1, Papain (Carica papaya). In words: Inhibition of Carica papaya papain at 0.1 to 0.25 mM using BzArgOEt as substrate measured for 30 mins.

Turning to `COC(=O)/C=C/C1=CC(=O)CC1`, in data set [1], the Activity was determined as 16.7%. In addition, the Ki (in general, a dissociation constant, usually derived from enzyme kinetics or from competition with a known ligand) in data set [2] (read-out: Ki) is 0.316 µM; in [5] (read-out: Ki) it was 16.7 µM; in data set [7] (read-out: Ki), 0.285 µM. Also, the K in [3] amounted to 0.166 M⁻¹ s⁻¹. Also, in data set [3], the log K amounted to 0.998. Moreover, the mode of inhibition entry in [4] is “Active”. In addition, in data set [6], the inhibition (in general, the drop in the measured response relative to a control, in per cent) at 72 h, 100 µM was determined as 35.2%. The TDI entry in [8] was “Active”.

Take `COC(=O)C#CC(=O)OC`: the Drug metabolism entry in data set [9] is given as “Metabolite detected”. In addition, the Activity in [1] came to 9.2%. The Ki turned out to be 0.0124 µM in data set [2] (read-out: Ki), 0.973 µM in data set [5] (read-out: Ki) and 0.00977 µM in data set [7] (read-out: Ki). Also, the K in [3] amounted to 6.47 M⁻¹ s⁻¹. Moreover, in data set [3], the log K is 2.59. Besides, the mode of inhibition result in [4] is “Active”. Moreover, the LC50 (as a rule, the concentration that kills 50% of the test population) in data set [10] was found to be 29.8 µM. Further, in [8], the TDI entry is “Active”.

Consider `O=C(O)C#CC(=O)O`, for which the Activity in data set [1] turned out to be 10.9%. Also, the values for the Ki in data set [2] (read-out: Ki), in data set [5] (read-out: Ki) and in data set [7] (read-out: Ki) were 0.0553 µM, 3.95 µM and 0.0425 µM, respectively. In [11], the inhibition result is “inactive”. Further, in data set [3], the K was 0.000122 M⁻¹ s⁻¹. In addition, the log K in data set [3] is -2.14. Moreover, the IC50 (commonly the concentration needed to halve the response being measured) in data set [12] (read-out: IC50) worked out at 88.6 µM; in [14] (read-out: IC50), 326 µM. Also, in data set [4], the mode of inhibition result is “Active”. Moreover, the inhibition result in data set [13] was “Tde”. In addition, the LC50 entry in [10] is “Non-Toxic”. In data set [8], the TDI result was “Active”.

`CCOC(=O)/C=C/c1ccccc1` [ETHYL CINNAMATE]: the inhibition result in data set [1] is “inactive”. Also, the Ki result in [2], in data set [5] and in data set [7] was “Not Active” each time. In addition, in [3], the K turned out to be 1.21e-05 M⁻¹ s⁻¹. For the same molecule, in data set [3], the log K is -3.14. Besides, the IC50 entry in data set [12] and in data set [14] was “Not Active” in each case. Besides, the inhibition result in data set [13] was “Tde”. Moreover, in data set [6], the inhibition at 72 h, 100 µM worked out at 29.1%.

In the case of `COC(=O)/C=C/C(=O)OC` [DIMETHYL FUMARATE], the Drug metabolism entry in data set [9] is listed as “Metabolite detected”. In addition, the Activity in [1] is 36.8%. The Ki in data set [2] (read-out: Ki) turned out to be 21.7 µM; in data set [5] (read-out: Ki), 311 µM; in data set [7] (read-out: Ki), 21.3 µM. Also, the K in [3] worked out at 2.62 M⁻¹ s⁻¹. For the same molecule, the log K in data set [3] came to 2.2. Further, the mode of inhibition result in [4] is “Active”. Besides, the LC50 in data set [10] stood at 39.7 µM. For the same molecule, in data set [8], the TDI result was “Active”.

For `O=C1C=CCCC1`, the Activity in [1] was found to be 27.2%. The results for the Ki in [2] (read-out: Ki), in data set [5] (read-out: Ki) and in data set [7] (read-out: Ki) were 0.267 µM, 22.8 µM and 0.766 µM, respectively. Also, the K in data set [3] came out at 0.37 M⁻¹ s⁻¹. Further, the log K in [3] is 1.35. Also, the mode of inhibition result in data set [4] was “Active”. Moreover, the inhibition at 72 h, 100 µM in data set [6] turned out to be 29.8%. Also, the TDI result in [8] is “Active”.

For `O=C(O)/C=C/c1ccccc1` [CINNAMIC ACID], the Drug metabolism entry in data set [15] is on record as “Metabolite not detected”. In addition, in data set [1], the Activity stood at 40.3%. Moreover, the Ki was 23 µM in data set [2] (read-out: Ki), 595 µM in [5] (read-out: Ki) and 21.5 µM in data set [7] (read-out: Ki). In addition, in data set [3], the K was under 1.67e-06 M⁻¹ s⁻¹. In addition, the log K in data set [3] is over -4. Further, the IC50 turned out to be 125 µM in data set [12] (read-out: IC50) and 492 µM in data set [14] (read-out: IC50). For the same molecule, the mode of inhibition entry in data set [4] was “Active”. In [13], the inhibition entry is “Tde”. Further, the inhibition result in data set [16] is “inactive”. Also, the TDI entry in [8] is “Active”.

`O=C(O)/C=C/C(=O)O` [FUMARIC ACID]: the Activity in data set [1] was 39.7%. Moreover, the results for the Ki in [2] (read-out: Ki), in data set [5] (read-out: Ki) and in [7] (read-out: Ki) were 37.1 µM, 432 µM and 36.5 µM, respectively. In [11], the inhibition result was “inactive”. For the same molecule, the K in [3] is 5e-05 M⁻¹ s⁻¹. Further, the log K in data set [3] was -2.52. For the same molecule, the values for the concentration for half-maximal inhibition (IC50) in [12] (read-out: IC50) and in [14] (read-out: IC50) were 65.5 µM and 182 µM, respectively. Also, the mode of inhibition entry in [4] is “Active”. In addition, the inhibition entry in data set [13] is “Tde”. Moreover, the LC50 result in [10] is listed as “Non-Toxic”. Besides, the TDI entry in data set [8] was “Active”.

As for `Cc1ccc(C(=O)/C=C/C(=O)O)cc1`, the Activity in [1] stood at 32.7%. Further, the Ki in data set [2] (read-out: Ki) worked out at 6.64 µM; in [5] (read-out: Ki), 77.1 µM; in [7] (read-out: Ki), 6.36 µM. Also, the K in data set [3] is 0.333 M⁻¹ s⁻¹. For the same molecule, the log K in [3] stood at 1.3. Further, the mode of inhibition result in [4] is “Active”. Moreover, in [6], the inhibition at 72 h, 100 µM is 31.3%. The TDI result in [8] is “Active”.
